Results taken from ChEMBL document CHEMBL5230174, “Synthesis and properties of the kojic acid dimer and its potential for the treatment of Alzheimer's disease” (RSC Med Chem, 2023).
The source made the active and inactive calls. The rule behind the calls is not given here.

Key:
[1] = Antioxidant activity assessed as DPPH radical scavenging activity at 100 uM incubated for 30 mins under dark condition by UV-Vis spectrophotometry; type: functional
Procedure, shortened: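 Compound dilutions made in DMSO. 100 μM DPPH in ethanol mixed 9:1 with sample, shaken 30 min in dark at room temperature; absorbance read at 517 nm on plate reader. Scavenging rate calculated from absorbance; triplicate wells, three parallel measurements, three independent experiments.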

[2] = Antioxidant activity assessed as ABTS radical scavenging activity at 100 uM incubated for 6 mins under dark condition by UV-Vis spectrophotometry; type: functional
Procedure, shortened: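 Compound dilutions made in DMSO. ABTS (7 mM in water) reacted with 4.96 mM potassium persulfate, 16 h dark at room temperature; working solution adjusted to A734 0.70 ± 0.02. Working solution mixed with sample 9:1, shaken 6 min at room temperature in dark; A734 read on plate reader. Scavenging rate from absorbance; triplicate wells, three independent experiments.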

[3] = Cytotoxicity against mouse BV-2 cells assessed as reduction in cell viability incubated for 24 hrs by MTT assay; type: toxicity, cell-based
Procedure, shortened: (§1)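 Cells grown with 10% FBS plus penicillin/streptomycin at 37 °C, 5% CO2 (SH-SY5Y in DMEM/F12; BV-2, HT-22, H9c2 in DMEM; L02 in RPMI 1640). Seeded 1 × 10^4 per well, 24 h, then compound in medium 24 h. MTT (5 mg/mL stock) added 4 h at 37 °C; formazan dissolved in DMSO, A490 read.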

[4] = Cytotoxicity against human SH-SY5Y cells assessed as reduction in cell viability incubated for 24 hrs by MTT assay; type: toxicity, cell-based; procedure, shortened: as §1
[5] = Cytotoxicity against mouse HT-22 cells assessed as reduction in cell viability incubated for 24 hrs by MTT assay; type: toxicity, cell-based; procedure, shortened: as §1
[6] = Cytotoxicity against rat H9c2 cells assessed as reduction in cell viability incubated for 24 hrs by MTT assay; type: toxicity, cell-based; procedure, shortened: as §1
[7] = Cytotoxicity against human L02 cells assessed as reduction in cell viability incubated for 24 hrs by MTT assay; type: toxicity, cell-based; procedure, shortened: as §1
[8] = biological target: Amyloid-beta precursor protein (Homo sapiens) (UniProt P05067); experiment: Inhibition of HFIP-pretreated human amyloid beta (1 to 42) aggregation at 50 uM incubated for 24 hrs under dark condition by Thioflavin T dye based fluorometric analysis
Procedure, shortened: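 HFIP-pretreated human Aβ1–42 dissolved at 1000 μM in 1% NH4OH, sonicated 1 h cold, stored −20 °C, diluted in PBS pH 7.4. Aβ (25 μM final) incubated with compound (50 μM final) or PBS 24 h at 37 °C in dark. Aliquot mixed with 5 μM ThT in Gly-NaOH pH 8.5, shaken 5 min; fluorescence ex 450/em 490 nm. Inhibition = 1 − Fs/F0, background ThT subtracted; three independent experiments.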

[9] = Antioxidant activity assessed as DPPH radical scavenging activity at 100 uM incubated for 30 mins under dark condition by UV-Vis spectrophotometry relative to kojic acid; type: functional
Procedure, shortened: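 Samples serially diluted in DMSO, tested at 400–6.25 μM. Mixed with 100 μM DPPH in ethanol at 9:1 reagent:sample and shaken 30 min in the dark at room temperature. Absorbance read at 517 nm. Scavenging rate (%) is the mean of three independent experiments, each run in triplicate wells.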

[10] = Antioxidant activity assessed as ABTS radical scavenging activity at 100 uM incubated for 6 mins under dark condition by UV-Vis spectrophotometry relative to kojic acid; type: functional
Procedure, shortened: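 Samples serially diluted in DMSO, tested at 400–6.25 μM. ABTS (7 mM, water) reacted with 4.96 mM potassium persulfate for 16 h in the dark at room temperature, then diluted to A734 of 0.70 ± 0.02. Working solution mixed 9:1 with sample and shaken 6 min in the dark at room temperature. Absorbance read at 734 nm; scavenging rate (%) is the mean of three independent experiments.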

[11] = Antioxidant activity assessed as ABTS radical scavenging activity at 50 uM incubated for 6 mins under dark condition by UV-Vis spectrophotometry; type: functional
Procedure, shortened: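 ABTS radical cation is generated from 7 mM ABTS and 4.96 mM potassium persulfate, kept dark at room temperature for 16 h, and diluted to A734 0.70 ± 0.02. Samples are serially diluted in DMSO and mixed with working solution, then shaken 6 min at room temperature in the dark before reading A734. Scavenging rate (%) comes from triplicate wells; VC and KA are controls.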

SH-SY5Y = experiment: Neuroprotective activity against H2O2-induced oxidative damage in human SH-SY5Y cells assessed as increase in cell viability at 500 uM pretreated for 24 hrs followed by H2O2 challenge for 2 hrs by MTT assay; type: functional, cell-based; settings: time 26.0 hrs
Procedure, shortened: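 SH-SY5Y cells are seeded at 1 × 10^4/well in DMEM/F12 with 10% FBS and grown 24 h. They are pretreated with compound for 24 h, then given 200 μM H2O2 for 2 h. MTT (5 mg/mL stock) is added for 4 h, formazan dissolved in DMSO, and A490 read. Viability is given as % of untreated control, mean ± SEM (n = 3).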

H9c2 [12] = experiment: Neuroprotective activity against H2O2-induced oxidative damage in rat H9c2 cells assessed as increase in cell viability at 125 to 500 uM pretreated for 24 hrs followed by H2O2 challenge for 2 hrs by MTT assay; type: functional, cell-based; settings: dose 125-500 µM, time 26.0 hrs
BV-2 [13] = experiment: Antioxidant activity in mouse BV-2 cells assessed as reduction in H2O2-induced intracellular ROS accumulation at 125 to 500 uM pretreated for 24 hrs followed by H2O2 challenge for 12 hrs by DCFH-DA staining based inverted fluorescence microscopy; type: functional, cell-based; settings: dose 125-500 µM, time 36.0 hrs
Procedure, shortened: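 BV-2 cells (2 × 10^5/well) are pretreated with compound for 24 h, then given 1000 μM H2O2 for 12 h. They are loaded with 10 μM DCFH-DA in serum-free medium for 30 min at 37 °C and washed three times with PBS.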

H9c2 [14] = experiment: Antioxidant activity in rat H9c2 cells assessed as reduction in H2O2-induced intracellular ROS accumulation at 125 to 500 uM pretreated for 24 hrs followed by H2O2 challenge for 4 hrs by DCFH-DA staining based inverted fluorescence microscopy; type: functional, cell-based; settings: dose 125-500 µM, time 28.0 hrs
BV-2 [15] = experiment: Antioxidant activity in mouse BV-2 cells assessed as reduction in H2O2-induced intracellular ROS accumulation by measuring intracellular ROS level at 500 uM pretreated for 24 hrs followed by H2O2 challenge for 12 hrs by DCFH-DA staining based flow cytometry (reference value: 40.7%); type: functional; parameters: scale not given: the % may be the effect or the level left; settings: time 36 hrs
BV-2 [16] = experiment: Antioxidant activity in mouse BV-2 cells assessed as reduction in H2O2-induced intracellular ROS accumulation by measuring intracellular ROS level at 250 uM pretreated for 24 hrs followed by H2O2 challenge for 12 hrs by DCFH-DA staining based flow cytometry (reference value: 40.7%); type: functional; parameters: scale not given: the % may be the effect or the level left; settings: time 36 hrs
BV-2 [17] = experiment: Antioxidant activity in mouse BV-2 cells assessed as reduction in H2O2-induced intracellular ROS accumulation by measuring intracellular ROS level at 125 uM pretreated for 24 hrs followed by H2O2 challenge for 12 hrs by DCFH-DA staining based flow cytometry (reference value: 40.7%); type: functional; parameters: scale not given: the % may be the effect or the level left; settings: time 36 hrs
[18] = Induction of intracellular ROS accumulation in mouse BV-2 cells at 500 uM treated for 24 hrs by DCFH-DA staining based flow cytometry (reference value: 7.15%); type: toxicity, cell-based; settings: bv-2, 24 h
H9c2 [19] = experiment: Antioxidant activity in rat H9c2 cells assessed as reduction in H2O2-induced intracellular ROS accumulation at 125 to 500 uM pretreated for 24 hrs followed by H2O2 challenge for 4 hrs by DCFH-DA staining based flow cytometry; type: functional, cell-based; settings: dose 125-500 µM, time 28.0 hrs
BV-2 [20] = experiment: Antioxidant activity in mouse BV-2 cells assessed as reduction in H2O2-induced ROS burst by measuring increase in SOD activity at 125 to 500 uM treated with compound prior to H2O2 challenge; type: functional, cell-based; settings: dose 125-500 µM
[21] = Metal chelating activity assessed as compound-Fe3+ complex formation by measuring optical responses at 100 uM in presence of FeCl3 by UV-Vis spectroscopy
Procedure, shortened: (§2)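 Compound held at 100 μM in HEPES buffer (pH 7.4). The metal salt (CuSO4, ZnCl2, FeCl2, FeCl3·7H2O, AlCl3, Mn(CH3COO)2, MgSO4, NaCl, KCl or CaCl2) was added at one equivalent, and the UV-vis absorption spectrum was recorded from 200 to 800 nm.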

H9c2 [22] = experiment: Antioxidant activity in rat H9c2 cells assessed as reduction in H2O2-induced ROS burst by measuring increase in SOD activity at 125 to 500 uM treated with compound prior to H2O2 challenge; type: functional, cell-based; settings: dose 125-500 µM
[23] = Metal chelating activity assessed as compound-Cu2+ complex formation by measuring optical responses at 100 uM in presence of CuSO4 by UV-Vis spectroscopy; procedure, shortened: as §2
[24] = Metal chelating activity assessed as compound-Zn2+ complex formation by measuring optical responses at 100 uM in presence of ZnCl2 by UV-Vis spectroscopy; procedure, shortened: as §2
[25] = Metal chelating activity assessed as compound-Fe2+ complex formation by measuring optical responses at 100 uM in presence of FeCl2 by UV-Vis spectroscopy; procedure, shortened: as §2
[26] = Metal chelating activity assessed as compound-Al3+ complex formation by measuring optical responses at 100 uM in presence of AlCl3 by UV-Vis spectroscopy; procedure, shortened: as §2
[27] = Metal chelating activity assessed as compound-Na+ complex formation by measuring optical responses at 100 uM in presence of NaCl by UV-Vis spectroscopy; procedure, shortened: as §2
[28] = Metal chelating activity assessed as compound-K+ complex formation by measuring optical responses at 100 uM in presence of KCl by UV-Vis spectroscopy; procedure, shortened: as §2
[29] = Metal chelating activity assessed as compound-Mg2+ complex formation by measuring optical responses at 100 uM in presence of MgSO4 by UV-Vis spectroscopy; procedure, shortened: as §2
[30] = Metal chelating activity assessed as compound-Ca2+ complex formation by measuring optical responses at 100 uM in presence of CaCl2 by UV-Vis spectroscopy; procedure, shortened: as §2
[31] = Metal chelating activity assessed as compound-Mn2+ complex formation by measuring optical responses at 100 uM in presence of Mn(CH3COO)2 by UV-Vis spectroscopy; procedure, shortened: as §2
[32] = Metal chelating activity assessed as compound-Cu2+ complex formation by measuring increase in absorption band intensity at 475 nm at 100 uM in presence of CuSO4 by UV-Vis spectroscopy
Procedure, shortened: (§3)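 Compound held at 100 μM in HEPES buffer (pH 7.4) and titrated with Cu2+ at 12.5–200 μM (nine levels). UV-vis spectra were followed at 370 and 475 nm. Stoichiometry was taken from a plot of absorbance at 475 nm against the Cu2+:compound ratio.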

[33] = Metal chelating activity assessed as compound-Cu2+ complex formation by measuring decrease in absorption band intensity at 370 nm at 100 uM in presence of CuSO4 by UV-Vis spectroscopy; procedure, shortened: as §3
[34] = Metal chelating activity assessed as compound-Cu2+ complex formation at stoichiometric ratio of 1:1 at 100 uM in presence of CuSO4 by UV-Vis spectroscopy; procedure, shortened: as §3
[35] = Metal chelating activity assessed as compound-Fe2+ complex formation at stoichiometric ratio of 1:1 at 100 uM in presence of FeCl2 by UV-Vis spectroscopy

Amyloid-beta precursor protein (Homo sapiens), sequence (P05067 whole entry): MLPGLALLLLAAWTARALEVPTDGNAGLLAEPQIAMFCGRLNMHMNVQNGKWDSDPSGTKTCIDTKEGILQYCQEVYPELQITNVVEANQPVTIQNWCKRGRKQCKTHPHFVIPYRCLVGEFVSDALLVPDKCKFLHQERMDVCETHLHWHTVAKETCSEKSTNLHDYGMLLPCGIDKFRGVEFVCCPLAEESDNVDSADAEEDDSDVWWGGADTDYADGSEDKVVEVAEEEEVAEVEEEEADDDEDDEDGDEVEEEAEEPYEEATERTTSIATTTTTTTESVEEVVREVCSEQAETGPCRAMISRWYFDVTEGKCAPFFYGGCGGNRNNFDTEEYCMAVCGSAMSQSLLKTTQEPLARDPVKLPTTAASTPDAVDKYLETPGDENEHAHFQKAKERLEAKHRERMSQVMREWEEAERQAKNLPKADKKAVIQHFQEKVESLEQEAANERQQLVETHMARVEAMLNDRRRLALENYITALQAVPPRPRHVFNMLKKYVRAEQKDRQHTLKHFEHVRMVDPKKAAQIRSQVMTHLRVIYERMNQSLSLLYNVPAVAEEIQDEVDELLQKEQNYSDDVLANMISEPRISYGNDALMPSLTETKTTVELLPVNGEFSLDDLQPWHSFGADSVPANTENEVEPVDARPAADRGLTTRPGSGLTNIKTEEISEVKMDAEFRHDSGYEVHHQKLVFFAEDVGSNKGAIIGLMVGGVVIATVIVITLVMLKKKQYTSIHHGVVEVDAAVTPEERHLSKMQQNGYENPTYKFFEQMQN

Compound `O=c1cc(CO)occ1O` [KOJIC ACID] has an Activity [1] of 17.8%, an Activity [2] of 46.8% and an IC50 at 24 h [3] greater than 500 µM. It also gave an IC50 at 24 h [4] greater than 500 µM, an IC50 at 24 h [5] greater than 500 µM and an IC50 at 24 h [6] greater than 500 µM. For the same compound, the IC50 at 24 h [7] was greater than 500 µM and the inhibition [8] was 14.6%.
`O=c1cc(CO)oc(-c2oc(CO)cc(=O)c2O)c1O` gave an Activity [1] of 50.3%, an Activity [2] of 79.4% and a fold change (FC) [9] of 2. The fold change (FC) [10] was 2, the Activity [11] was 56% and the IC50 at 24 h [3] was greater than 500 µM. For the same compound, the IC50 at 24 h [4] was greater than 500 µM, the IC50 at 24 h [5] was greater than 500 µM and the IC50 at 24 h [6] was greater than 500 µM. The IC50 at 24 h [7] was greater than 500 µM, the inhibition [8] was 17% and the Activity (SH-SY5Y) was “Active”. The Activity (H9c2 [12]) was “Active”, the Activity (BV-2 [13]) was “Active” and the Activity (H9c2 [14]) was “Active”. For the same compound, the Activity (BV-2 [15]) was 21.6%, the Activity (BV-2 [16]) was 24.8% and the Activity (BV-2 [17]) was 29.4%. For the same compound, the Activity [18] was 14%, the Activity (H9c2 [19]) was “Active” and the Activity (BV-2 [20]) was “Dose-Dependent Effect”. The Activity [21] was “Active”, the Activity (H9c2 [22]) was “Active” and the Activity [23] was “Active”. The Activity [24] was “Active”, the Activity [25] was “Active” and the Activity [26] was “Active”. For the same compound, the Activity [27] was “inactive”, the Activity [28] was “inactive” and the Activity [29] was “inactive”. For the same compound, the Activity [30] was “inactive”, the Activity [31] was “inactive” and the Activity [32] was “Active”. The Activity [33] was “Active”, the Activity [34] was “Active” and the Activity [35] was “Active”.
Work on `O=C1O[C@H]([C@@H](O)CO)C(O)=C1O` yielded an Activity [11] of 39.7%.
